Experimental findings from ChEMBL document CHEMBL1125270, “Renin inhibitors containing esters at the P2-position. Oral activity in a derivative of methyl aminomalonate” (J Med Chem, 1991) are described below.

One experiment has as its target T1, Cathepsin D (Bos taurus, UniProt P80209).
T1 sequence (P80209 whole entry): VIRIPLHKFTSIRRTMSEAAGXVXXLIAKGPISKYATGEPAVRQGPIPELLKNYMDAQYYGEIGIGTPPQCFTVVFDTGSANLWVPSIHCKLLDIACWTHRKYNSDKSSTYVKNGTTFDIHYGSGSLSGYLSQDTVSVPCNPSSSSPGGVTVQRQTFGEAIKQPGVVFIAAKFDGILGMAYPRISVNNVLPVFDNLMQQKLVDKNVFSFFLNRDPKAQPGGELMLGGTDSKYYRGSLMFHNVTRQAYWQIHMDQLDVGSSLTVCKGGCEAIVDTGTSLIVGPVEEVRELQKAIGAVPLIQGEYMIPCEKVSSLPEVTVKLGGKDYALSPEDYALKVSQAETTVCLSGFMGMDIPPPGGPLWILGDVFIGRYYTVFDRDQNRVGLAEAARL
In words: Inhibitory concentration on Bovine Cathepsin D.
Details: not given
In short, it runs like this: (§1)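 Bovine cathepsin D hydrolysing twice-crystallised bovine hemoglobin at pH 3.2 and 37 °C, run in duplicate. Net absorbance at 280 nm was read in acid-precipitated supernatants and compared with uninhibited controls. IC50 came from nonlinear regression over six inhibitor concentrations.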
The IC50 is the point on the concentration scale where inhibition reaches its midpoint. Consider `COC(=O)C(NC(=O)[C@H](Cc1ccccc1)NS(=O)(=O)N1CCOCC1)C(=O)N[C@@H](CC1CCCCC1)[C@@H](O)CC(=O)NCCN1CCOCC1` (stereo partly drawn), for which the IC50 is > 1000 nM.
`COC(=O)C(NC(=O)[C@H](Cc1ccccc1)NS(=O)(=O)N1CCOCC1)C(=O)N[C@@H](CC1CCCCC1)C(=O)C(F)(F)C(=O)NCCN1CCOCC1` (stereo partly drawn) showed an IC50 of 515 nM.
Same read-out and setting: to `COC(=O)C(NC(=O)[C@H](Cc1ccccc1)NS(=O)(=O)N1CCOCC1)C(=O)N[C@@H](CC(C)C)[C@@H](O)CC(=O)NCCN1CCOCC1` (stereo partly drawn) belongs > 1000 nM; to `CSC[C@H](NC(=O)[C@H](Cc1ccccc1)NC(=O)N1CCOCC1)C(=O)N[C@@H](CC1CCCCC1)[C@@H](O)C(=O)OC(C)C`, 24 nM.
On to `CCCCNC(=O)[C@@H](C[C@H](O)[C@H](CC1CCCCC1)NC(=O)[C@H](Cc1c[nH]cn1)NC(=O)[C@H](Cc1ccccc1)CS(=O)(=O)C(C)(C)C)C(C)C`, for which the IC50 stood at 1300 nM.

The next experiment concerns the target T1, Cathepsin D. In words: Inhibition of Bovine Cathepsin D.
Details: not given
The essentials:
as §1
`COC(=O)C(NC(=O)[C@H](Cc1ccccc1)NS(=O)(=O)N1CCOCC1)C(=O)N[C@@H](CC1CCCCC1)[C@@H](O)[C@H](O)CC(C)C` (stereo in doubt; 4) [listing 1 of 2 here] yielded an IC50 of 36 nM.
Still for that read-out and setting: the result for `C=CCOC(=O)C(NC(=O)[C@H](Cc1ccccc1)NS(=O)(=O)N1CCOCC1)C(=O)N[C@@H](CC1CCCCC1)[C@@H](O)[C@H](O)CC(C)C` (stereo partly drawn) reads > 100 nM; that for `COC(=O)C(NC(=O)[C@H](Cc1ccccc1)NS(=O)(=O)N1CCOCC1)C(=O)N[C@@H](CC1CCCCC1)[C@@H](O)[C@H](O)CC(C)C` (stereo in doubt; 4B), 77 nM.
On the same count and under the same terms, the result for `CC(C)C[C@@H](O)[C@H](O)[C@H](CC1CCCCC1)NC(=O)C(NC(=O)[C@H](Cc1ccccc1)NS(=O)(=O)N1CCOCC1)C(=O)OC(C)C` (stereo partly drawn) reads 43 nM.
In turn, `CC(C)C[C@@H](O)[C@H](O)[C@H](CC1CCCCC1)NC(=O)C(NC(=O)[C@H](Cc1ccccc1)NS(=O)(=O)N1CCOCC1)C(=O)O` (stereo partly drawn) gave a concentration for half-maximal inhibition (IC50) of 310 nM.
Same read-out and setting: the result for `COC(=O)CCC(NC(=O)[C@H](Cc1ccccc1)NS(=O)(=O)N1CCOCC1)C(=O)N[C@@H](CC1CCCCC1)[C@@H](O)[C@H](O)CC(C)C` (stereo partly drawn) reads 30 nM; that for `COC(=O)C(NC(=O)[C@H](Cc1ccccc1)NS(=O)(=O)N1CCOCC1)C(=O)N[C@@H](CC1CCCCC1)[C@@H](O)[C@H](O)CC(C)C` (stereo in doubt; 4A), 46 nM.
Still for that read-out and setting: the result for `COC(=O)CC(NC(=O)[C@H](Cc1ccccc1)NS(=O)(=O)N1CCOCC1)C(=O)N[C@@H](CC1CCCCC1)[C@@H](O)[C@H](O)CC(C)C` (stereo partly drawn) reads 27 nM; that for `COc1ccc(C[C@H](NC(=O)CC(C)(C)N)C(=O)N[C@@H](Cc2c[nH]cn2)C(=O)N[C@@H](CC2CCCCC2)[C@@H](O)[C@@H](O)CC(C)C)cc1`, > 1000 nM; that for `CCCCCCOC(=O)C(NC(=O)[C@H](Cc1ccccc1)NS(=O)(=O)N1CCOCC1)C(=O)N[C@@H](CC1CCCCC1)[C@@H](O)[C@H](O)CC(C)C` (stereo partly drawn), 100 nM.

For another experiment, the target named is Chymotrypsinogen A (Bos taurus) (UniProt P00766). Kind of experiment: % degradation to Chymotrypsinogen proteolysis at 15 mins.
Details: not given
The essentials: (§2)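 Bovine chymotrypsin in buffered solution at pH 6.9, following a previously established method. Test compound was incubated with the enzyme, and the percent of compound degraded was read at 15 or 30 min.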
With `COC(=O)C(NC(=O)[C@H](Cc1ccccc1)NS(=O)(=O)N1CCOCC1)C(=O)N[C@@H](CC1CCCCC1)[C@@H](O)[C@H](O)CC(C)C` (stereo in doubt; 4) [listing 2 of 2 here], the Degradation was 89%.

For another experiment the target is unchanged. Kind of experiment: % degradation to Chymotrypsinogen proteolysis at 30 mins.
Details: not given
In short, it runs like this: as §2
Turning to `C=CCOC(=O)C(NC(=O)[C@H](Cc1ccccc1)NS(=O)(=O)N1CCOCC1)C(=O)N[C@@H](CC1CCCCC1)[C@@H](O)[C@H](O)CC(C)C` (stereo partly drawn), the Degradation was found to be 65%.
On the same count and under the same terms, to `CC(C)C[C@@H](O)[C@H](O)[C@H](CC1CCCCC1)NC(=O)C(NC(=O)[C@H](Cc1ccccc1)NS(=O)(=O)N1CCOCC1)C(=O)OC(C)C` (stereo partly drawn) belongs 70%; to `COC(=O)C(NC(=O)[C@H](Cc1ccccc1)NS(=O)(=O)N1CCOCC1)C(=O)N[C@@H](CC1CCCCC1)[C@@H](O)[C@H](O)CC(C)C` (stereo in doubt; 4) [listing 2 of 2 here], 100%.
Still for that read-out and setting: to `CCCCCCOC(=O)C(NC(=O)[C@H](Cc1ccccc1)NS(=O)(=O)N1CCOCC1)C(=O)N[C@@H](CC1CCCCC1)[C@@H](O)[C@H](O)CC(C)C` (stereo partly drawn) belongs 15%.

A further experiment concerns Monkey. Kind of experiment: Maximum fall in mean arterial blood pressure expressed in mmHg following a 30 mg/kg dose in monkeys. The experiment is classed as functional, Cercopithecidae.
Details: not given
The essentials: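 Conscious monkeys were dosed orally by gavage at 30 mg/kg in water/dimethylacetamide/Tween 80 (62.5:7.5:30), 2 mL/kg. Two models were used: high-renin normotensive (sodium restriction plus furosemide) or renal hypertensive (renal artery clipping). Mean arterial pressure was followed for 3 h, and the maximum fall in mmHg was recorded. N is given per compound.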
For `CC(C)C[C@@H](O)[C@H](O)[C@H](CC1CCCCC1)NC(=O)C(NC(=O)[C@H](Cc1ccccc1)NS(=O)(=O)N1CCOCC1)C(=O)OC(C)C` (stereo partly drawn), the Blood pressure is given as 16 mmHg.
On the same count and under the same terms, to `COC(=O)C(NC(=O)[C@H](Cc1ccccc1)NS(=O)(=O)N1CCOCC1)C(=O)N[C@@H](CC1CCCCC1)C(=O)C(F)(F)C(=O)NCCN1CCOCC1` (stereo partly drawn) belongs 16 mmHg.
Still for that read-out and setting: the result for `COC(=O)CCC(NC(=O)[C@H](Cc1ccccc1)NS(=O)(=O)N1CCOCC1)C(=O)N[C@@H](CC1CCCCC1)[C@@H](O)[C@H](O)CC(C)C` (stereo partly drawn) reads 12 mmHg; that for `CSC[C@H](NC(=O)[C@H](Cc1ccccc1)NC(=O)N1CCOCC1)C(=O)N[C@@H](CC1CCCCC1)[C@@H](O)C(=O)OC(C)C`, 9 mmHg; that for `CCCCNC(=O)[C@@H](C[C@H](O)[C@H](CC1CCCCC1)NC(=O)[C@H](Cc1c[nH]cn1)NC(=O)[C@H](Cc1ccccc1)CS(=O)(=O)C(C)(C)C)C(C)C`, 16 mmHg.
Same read-out and setting: to `COC(=O)CC(NC(=O)[C@H](Cc1ccccc1)NS(=O)(=O)N1CCOCC1)C(=O)N[C@@H](CC1CCCCC1)[C@@H](O)[C@H](O)CC(C)C` (stereo partly drawn) belongs 3 mmHg; to `COc1ccc(C[C@H](NC(=O)CC(C)(C)N)C(=O)N[C@@H](Cc2c[nH]cn2)C(=O)N[C@@H](CC2CCCCC2)[C@@H](O)[C@@H](O)CC(C)C)cc1`, 8 mmHg.

Still in this experiment, the particulars now being: 30 mg/kg.
For `COC(=O)C(NC(=O)[C@H](Cc1ccccc1)NS(=O)(=O)N1CCOCC1)C(=O)N[C@@H](CC1CCCCC1)[C@@H](O)[C@H](O)CC(C)C` (stereo in doubt; 4) [listing 1 of 2 here], the Blood pressure is 22 mmHg.
As to `COC(=O)C(NC(=O)[C@H](Cc1ccccc1)NS(=O)(=O)N1CCOCC1)C(=O)N[C@@H](CC1CCCCC1)[C@@H](O)[C@H](O)CC(C)C` (stereo in doubt; 4B), the Blood pressure is reported as 14 mmHg.
Still for that read-out and setting: to `COC(=O)C(NC(=O)[C@H](Cc1ccccc1)NS(=O)(=O)N1CCOCC1)C(=O)N[C@@H](CC1CCCCC1)[C@@H](O)[C@H](O)CC(C)C` (stereo in doubt; 4A) belongs 18 mmHg.

For a further experiment, the target named is T2, Renin (Homo sapiens, UniProt P00797).
T2 sequence (P00797 whole entry): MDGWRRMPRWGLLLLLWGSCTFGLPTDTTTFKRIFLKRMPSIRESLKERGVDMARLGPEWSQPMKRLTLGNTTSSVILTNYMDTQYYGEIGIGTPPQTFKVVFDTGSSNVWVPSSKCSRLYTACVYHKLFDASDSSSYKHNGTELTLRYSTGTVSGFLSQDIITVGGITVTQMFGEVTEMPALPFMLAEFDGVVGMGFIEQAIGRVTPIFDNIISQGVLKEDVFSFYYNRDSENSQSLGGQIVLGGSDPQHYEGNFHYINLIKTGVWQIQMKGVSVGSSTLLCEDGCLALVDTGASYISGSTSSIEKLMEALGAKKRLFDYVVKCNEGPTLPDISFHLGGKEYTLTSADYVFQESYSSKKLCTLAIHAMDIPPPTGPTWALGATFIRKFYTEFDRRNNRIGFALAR
Kind of experiment: Inhibitory concentration against human renin.
Details: not given
Turning to `COC(=O)C(NC(=O)[C@H](Cc1ccccc1)NS(=O)(=O)N1CCOCC1)C(=O)N[C@@H](CC(C)C)[C@@H](O)CC(=O)NCCN1CCOCC1` (stereo partly drawn), half-maximal inhibition (IC50) was put at 130 nM.

For the next experiment, the target named is Renin (Macaca fascicularis). In words: Inhibition of monkey plasma renin.
Details: not given
`C=CCOC(=O)C(NC(=O)[C@H](Cc1ccccc1)NS(=O)(=O)N1CCOCC1)C(=O)N[C@@H](CC1CCCCC1)[C@@H](O)[C@H](O)CC(C)C` (stereo partly drawn): the IC50 was determined as 0.95 nM.
`CC(C)C[C@@H](O)[C@H](O)[C@H](CC1CCCCC1)NC(=O)C(NC(=O)[C@H](Cc1ccccc1)NS(=O)(=O)N1CCOCC1)C(=O)OC(C)C` (stereo partly drawn) came in with an IC50 of 0.68 nM.
Same read-out and setting: the result for `CC(C)C[C@@H](O)[C@H](O)[C@H](CC1CCCCC1)NC(=O)C(NC(=O)[C@H](Cc1ccccc1)NS(=O)(=O)N1CCOCC1)C(=O)O` (stereo partly drawn) reads 27 nM.
The same measure, in the same setting: the result for `COC(=O)CCC(NC(=O)[C@H](Cc1ccccc1)NS(=O)(=O)N1CCOCC1)C(=O)N[C@@H](CC1CCCCC1)[C@@H](O)[C@H](O)CC(C)C` (stereo partly drawn) reads 1.4 nM; that for `COC(=O)CC(NC(=O)[C@H](Cc1ccccc1)NS(=O)(=O)N1CCOCC1)C(=O)N[C@@H](CC1CCCCC1)[C@@H](O)[C@H](O)CC(C)C` (stereo partly drawn), 0.18 nM; that for `CCCCCCOC(=O)C(NC(=O)[C@H](Cc1ccccc1)NS(=O)(=O)N1CCOCC1)C(=O)N[C@@H](CC1CCCCC1)[C@@H](O)[C@H](O)CC(C)C` (stereo partly drawn), 15 nM.

In another experiment the test system is Monkey. Kind of experiment: Maximum fall in mean arterial blood pressure expressed in mmHg following a 3 mg/kg intravenous dose in monkeys.
Details: not given
Take `COC(=O)C(NC(=O)[C@H](Cc1ccccc1)NS(=O)(=O)N1CCOCC1)C(=O)N[C@@H](CC1CCCCC1)[C@@H](O)CC(=O)NCCN1CCOCC1` (stereo partly drawn): the Blood pressure came out at 16 mmHg.
